Measurements published in ChEMBL document CHEMBL1153809, “7,7-Dimethylaporphine alkaloids from the stem of Guatteriopsis friesiana” (2009).
Values after ≈ are worked out from the molar mass of the structure shown.

Tests used:
Type in all cases: functional
[1] = tested on: Salmonella enterica; assay: Antimicrobial activity against Salmonella choleraesuis ATCC 10708 after 48 hrs by TTC staining method; conditions: ATCC 10708, 48 h
How it was run: (§1)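 Bacteria grown overnight at 36 °C on nutrient agar. Cells suspended in 0.85% NaCl to McFarland 0.5 (checked at 580 nm), then diluted to 10^4 CFU/mL. Broth microdilution in Mueller-Hinton broth, in duplicate. Samples tested at 1.0-0.016 mg/mL; chloramphenicol and nystatin references at 0.25-0.002 mg/mL. Incubated 36 °C for 48 h, then 0.5% TTC added. MIC is the lowest concentration inhibiting visible growth by TTC staining.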

[2] = tested on: Enterococcus hirae; assay: Antimicrobial activity against Enterococcus hirae ATCC 10541 after 48 hrs by TTC staining method; conditions: ATCC 10541, 48 h; how it was run: as §1
[3] = tested on: Bacillus subtilis; assay: Antimicrobial activity against Bacillus subtilis ATCC 5061 after 48 hrs by TTC staining method; conditions: ATCC 5061, 48 h; how it was run: as §1
[4] = tested on: Enterococcus faecium; assay: Antimicrobial activity against Enterococcus faecium CCT 5079 after 48 hrs by TTC staining method; conditions: CCT 5079, 48 h; how it was run: as §1
[5] = tested on: Staphylococcus aureus; assay: Antimicrobial activity against Staphylococcus aureus ATCC 6538 after 48 hrs by TTC staining method; conditions: ATCC 6538, 48 h; how it was run: as §1
[6] = tested on: Pseudomonas aeruginosa; assay: Antimicrobial activity against Pseudomonas aeruginosa ATCC 13388 after 48 hrs by TTC staining method; conditions: ATCC 13388, 48 h; how it was run: as §1
[7] = tested on: Staphylococcus epidermidis; assay: Antimicrobial activity against Staphylococcus epidermidis ATCC 12228 after 48 hrs by TTC staining method; conditions: ATCC 12228, 48 h; how it was run: as §1
[8] = tested on: Micrococcus luteus; assay: Antimicrobial activity against Micrococcus luteus ATCC 4968 after 48 hrs by TTC staining method; conditions: ATCC 4968, 48 h; how it was run: as §1
[9] = tested on: Prescottella equi; assay: Antimicrobial activity against Rhodococcus equi ATCC 6939 after 48 hrs by TTC staining method; conditions: Rhodococcus (subgen. Prescottella) equi, ATCC 6939, 48 h; how it was run: as §1
[10] = tested on: Escherichia coli; assay: Antimicrobial activity against Escherichia coli ATCC 11775 after 48 hrs by TTC staining method; conditions: ATCC 11775, 48 h; how it was run: as §1
[11] = tested on: Candida albicans; assay: Antimicrobial activity against Candida albicans ATCC 10231 after 48 hrs by TTC staining method
How it was run: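 Yeast grown on Sabouraud dextrose agar. Cells suspended in 0.85% NaCl to McFarland 0.5 (checked at 580 nm), then diluted to 10^4 CFU/mL. Mueller-Hinton broth microdilution, in duplicate. Samples tested at 1.0-0.016 mg/mL; chloramphenicol and nystatin references at 0.25-0.002 mg/mL. Incubated 48 h at 36 °C, then 0.5% TTC added. MIC is the lowest concentration preventing visible growth by TTC stain.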

Molecule `O=C(N[C@H](CO)[C@H](O)c1ccc([N+](=O)[O-])cc1)C(Cl)Cl` [CHLORAMPHENICOL] has an MIC [1] of 60 µg/mL (≈ 186 µM), an MIC [2] of 120 µg/mL (≈ 371 µM) and an MIC [3] of 20 µg/mL (≈ 61.9 µM). For the same molecule, the MIC [4] was 70 µg/mL (≈ 217 µM), the MIC [5] was 20 µg/mL (≈ 61.9 µM) and the MIC [6] was 850 µg/mL (≈ 2630 µM). The MIC [7] was 40 µg/mL (≈ 124 µM), the MIC [8] was 50 µg/mL (≈ 155 µM) and the MIC [9] was 40 µg/mL (≈ 124 µM). It also gave an MIC [10] of 40 µg/mL (≈ 124 µM).

`O=C1c2ccccc2-c2c3c(cc4ccnc1c24)OCO3` [LIRIODENINE] was tested, and the MIC [1] was > 1000 µg/mL, the MIC [2] was 600 µg/mL (≈ 2180 µM) and the MIC [3] was 500 µg/mL (≈ 1820 µM). The MIC ([11]; ATCC 10231, 48 h) was > 1000 µg/mL, the MIC [4] was 150 µg/mL (≈ 545 µM) and the MIC [5] was > 1000 µg/mL. For the same molecule, the MIC [6] was > 1000 µg/mL, the MIC [8] was 150 µg/mL (≈ 545 µM) and the MIC [9] was 10 µg/mL (≈ 36.3 µM). For the same molecule, the MIC [10] was > 1000 µg/mL.

In the case of NYSTATIN, the MIC [11] is reported as 50 µg/mL.
